From ChEMBL document CHEMBL1153995, “Synthesis and biological evaluation of new enantiomerically pure azole derivatives as inhibitors of Mycobacterium tuberculosis” (2009)
Converted amounts (≈) assume the structure as drawn.

system: Mycobacterium tuberculosis; experiment: Antimycobacterial activity against Mycobacterium tuberculosis H37Rv ATCC 27294 after 21 to 28 days by two fold agar dilution method; format: functional
Procedure, shortened: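 Stock kept on Löwenstein-Jensen slants. Twofold agar dilution in Middlebrook 7H11 agar with 10% OADC, compounds at 0.0312–64 µg/mL. Inoculum grown in Middlebrook 7H9 with 10% ADC, suspension at 1.5 × 10⁵ cfu/mL, final 1.5 × 10³ per well. Incubated 21–28 days. MIC read as lowest concentration completely inhibiting visible growth.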

Compound	MIC
Clc1ccc(Cn2cc([C@H](c3ccc(Cl)cc3)n3ccnc3)nn2)cc1	32 µg/mL (≈ 83.3 µM)
Clc1ccc(Cn2cc([C@@H](c3ccc(Cl)cc3)n3ccnc3)nn2)cc1	32 µg/mL (≈ 83.3 µM)
Brc1ccc([C@H](c2cn(-c3ccccc3)nn2)n2ccnc2)cc1	32 µg/mL (≈ 84.2 µM)
Fc1ccc([C@@H](c2cn(-c3ccccc3)nn2)n2ccnc2)cc1	32 µg/mL (≈ 100 µM)
Brc1ccc([C@@H](c2cn(-c3ccccc3)nn2)n2ccnc2)cc1	32 µg/mL (≈ 84.2 µM)
Brc1ccc([C@@H](c2cn(Cc3ccccc3)nn2)n2ccnc2)cc1	32 µg/mL (≈ 81.2 µM)
Fc1ccc([C@@H](c2cn(Cc3ccccc3)nn2)n2ccnc2)cc1	64 µg/mL (≈ 192 µM)
Brc1ccc([C@H](c2cn(Cc3ccccc3)nn2)n2ccnc2)cc1	16 µg/mL (≈ 40.6 µM)
Clc1ccc(COC(Cn2ccnc2)c2ccc(Cl)cc2Cl)cc1 (stereo not drawn) [ECONAZOLE]	12.5 µg/mL (≈ 32.7 µM)
Clc1ccccc1C(c1ccccc1)(c1ccccc1)n1ccnc1 [CLOTRIMAZOLE]	20.4 µg/mL (≈ 59.2 µM)
Fc1ccc([C@H](c2cn(Cc3ccccc3)nn2)n2ccnc2)cc1	64 µg/mL (≈ 192 µM)
NNC(=O)c1ccncc1 [ISONIAZID]	0.2 µg/mL (≈ 1.46 µM)
Fc1ccc([C@H](c2cn(-c3ccccc3)nn2)n2ccnc2)cc1	32 µg/mL (≈ 100 µM)
